Assays:
[1] = molecular target: T1, Alkaline phosphatase, tissue-nonspecific isozyme (Homo sapiens, UniProt P05186); test: Inhibition of TNAP by analogous luminescence assay
T1 sequence (P05186 whole entry): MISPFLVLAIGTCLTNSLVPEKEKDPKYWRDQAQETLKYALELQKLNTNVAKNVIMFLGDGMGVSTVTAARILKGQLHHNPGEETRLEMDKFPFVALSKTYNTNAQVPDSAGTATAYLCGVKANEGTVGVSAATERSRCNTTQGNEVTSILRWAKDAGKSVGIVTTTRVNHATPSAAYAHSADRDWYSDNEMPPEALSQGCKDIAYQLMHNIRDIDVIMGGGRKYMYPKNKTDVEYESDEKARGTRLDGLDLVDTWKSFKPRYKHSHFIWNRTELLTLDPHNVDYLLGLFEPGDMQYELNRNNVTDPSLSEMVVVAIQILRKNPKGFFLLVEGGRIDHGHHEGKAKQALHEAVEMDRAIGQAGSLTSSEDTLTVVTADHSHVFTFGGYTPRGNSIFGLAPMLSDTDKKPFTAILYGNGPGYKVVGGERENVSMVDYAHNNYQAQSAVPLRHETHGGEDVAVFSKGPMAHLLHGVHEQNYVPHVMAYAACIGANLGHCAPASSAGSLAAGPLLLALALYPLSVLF

[2] = molecular target: Alkaline phosphatase, germ cell type (Homo sapiens, UniProt P10696); test: Inhibition of GCAP by analogous luminescence assay
Alkaline phosphatase, germ cell type, sequence (P10696 whole entry): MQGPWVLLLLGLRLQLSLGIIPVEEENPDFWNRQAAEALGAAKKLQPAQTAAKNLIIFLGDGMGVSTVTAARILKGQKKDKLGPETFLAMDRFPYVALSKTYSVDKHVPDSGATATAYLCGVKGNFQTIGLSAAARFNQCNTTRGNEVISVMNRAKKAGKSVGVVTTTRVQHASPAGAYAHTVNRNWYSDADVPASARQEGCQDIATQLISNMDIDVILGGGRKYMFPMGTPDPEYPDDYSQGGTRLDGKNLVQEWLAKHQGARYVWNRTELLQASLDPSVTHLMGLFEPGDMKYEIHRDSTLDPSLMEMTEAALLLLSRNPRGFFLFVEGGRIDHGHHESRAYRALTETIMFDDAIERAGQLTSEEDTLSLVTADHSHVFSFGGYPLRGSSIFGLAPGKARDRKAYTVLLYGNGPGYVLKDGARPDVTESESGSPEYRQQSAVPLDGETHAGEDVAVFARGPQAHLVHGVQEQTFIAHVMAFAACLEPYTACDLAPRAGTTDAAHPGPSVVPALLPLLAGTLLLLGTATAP
Summary of the method: (§1)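 GCAP and PLAP IC50s were measured together in dose-response runs on a separate occasion, using enzyme concentrations that differed from those of the main assays.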

[3] = Selectivity ratio of IC50 for IAP to IC50 for PLAP
[4] = Selectivity ratio of IC50 for GCAP to IC50 for PLAP; summary of the method: as §1
[5] = Selectivity ratio of IC50 for TNAP to IC50 for PLAP
[6] = molecular target: Intestinal-type alkaline phosphatase (Homo sapiens, UniProt P09923); test: Inhibition of IAP by analogous luminescence assay
Intestinal-type alkaline phosphatase, sequence (P09923 whole entry): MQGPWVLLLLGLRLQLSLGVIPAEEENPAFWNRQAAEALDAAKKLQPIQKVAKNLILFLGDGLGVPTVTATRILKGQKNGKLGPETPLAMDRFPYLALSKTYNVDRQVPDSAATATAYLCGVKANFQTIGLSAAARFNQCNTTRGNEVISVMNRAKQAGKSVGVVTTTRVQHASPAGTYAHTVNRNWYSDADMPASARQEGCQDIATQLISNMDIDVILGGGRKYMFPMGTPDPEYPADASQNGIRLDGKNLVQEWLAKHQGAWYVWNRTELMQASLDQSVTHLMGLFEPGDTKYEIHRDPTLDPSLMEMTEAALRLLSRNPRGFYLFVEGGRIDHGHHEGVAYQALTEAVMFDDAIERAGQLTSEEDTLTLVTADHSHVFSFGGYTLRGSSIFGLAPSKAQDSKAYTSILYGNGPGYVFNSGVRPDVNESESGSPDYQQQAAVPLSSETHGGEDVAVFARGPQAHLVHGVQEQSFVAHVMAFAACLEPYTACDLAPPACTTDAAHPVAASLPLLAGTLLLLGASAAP

SMILES	IC50 [1] [µM]	IC50 [6] [µM]	other results
O=C(Cn1ccnc1)c1ccc(O)c(O)c1	> 100		IC50 [2]: 1.2 µM; Ratio IC50 [3]: 15; Ratio IC50 [4]: 0.6; Ratio IC50 [5]: > 32
CC(C)C[C@H](N)C(N)=O [LEUCINE AMIDE]		> 5	
O=C(CNc1nc2ccccc2[nH]1)c1ccc(O)c(O)c1	93.8		IC50 [2]: 6.2 µM; Ratio IC50 [4]: 0.7
COc1ccc(-n2nnnc2SCC(=O)c2ccc(O)c(O)c2)cc1	8		
O=C(Cn1cnc(Br)c1)c1ccc(O)c(O)c1	47.5		
O=C(Cn1ccnc1-c1ccccc1)c1ccc(O)c(O)c1	> 100		
CC(C)NCC(=O)c1ccc(O)c(O)c1	> 100		
Cc1cc(C)nc(SCC(=O)c2ccc(O)c(O)c2)n1			IC50 [2]: 0.6 µM
Cc1cc2ncn(CC(=O)c3ccc(O)c(O)c3)c2cc1C	> 100		
Cc1nc2ccccc2n1CC(=O)c1ccc(O)c(O)c1	26.3	> 100	IC50 [2]: 9.4 µM
N[C@@H](Cc1c[nH]c2ccccc12)C(=O)O [TRYPTOPHAN]		> 5	
O=C(Cn1cnnc1)c1ccc(O)c(O)c1	> 100		
N=C(N)NCCCC[C@H](N)C(=O)O		> 5	
Cn1c(=O)c2[nH]cnc2n(C)c1=O [THEOPHYLLINE]		> 5	
CCc1nccn1CC(=O)c1ccc(O)c(O)c1	> 100	> 100	IC50 [2]: 1.7 µM; Ratio IC50 [3]: > 24; Ratio IC50 [4]: 2.1; Ratio IC50 [5]: > 27
O=C(Cn1cnc2ccccc21)c1ccc(O)c(O)c1	18		IC50 [2]: 2.7 µM
Cc1nc(Br)cn1CC(=O)c1ccc(O)c(O)c1	8.7		Ratio IC50 [5]: 1.7
Cc1cn(CC(=O)c2ccc(O)c(O)c2)cn1	41.1		Ratio IC50 [5]: 7
c1ccc([C@H]2CN3CCSC3=N2)cc1 [LEVAMISOLE]		> 5	
CC(C)C[C@H](N)C(=O)O [LEUCINE]		> 5	
COc1ccc2c(c1OC)C(=O)OC2CC(=O)c1ccc(O)c(O)c1 (configuration not stated)	29.2		
Cc1cnn(CC(=O)c2ccc(O)c(O)c2)c1	> 100		Ratio IC50 [3]: 25
Cc1nccn1CC(=O)c1ccc(O)c(O)c1	78.3		IC50 [2]: 30.5 µM
N[C@@H](Cc1ccccc1)C(=O)O [PHENYLALANINE]		> 5	

— ChEMBL document CHEMBL1159036, “Design and synthesis of selective inhibitors of placental alkaline phosphatase” (Bioorg Med Chem, 2010)
